Hits are enriched below; roughly 3.3% of the tested compounds scored in any of these assays.
SENP6 block: SENP6 protease inhibition; inhibition, % at 10 µM; Recombinant SENP6 catalytic domain, aminoluciferin luminescence; 330,000 tested, 1.8% active;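 active = inhibition above about 50% at the single tested dose, limit read from the data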;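 note: plate controls were DMSO wells with enzyme for no effect and DMSO wells lacking enzyme for full effect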
SENP8 block-1: inhibitors of human SENP8 protease. Q96LD8. purified SENP8, Z-RLRGG-aminoluciferin cleavage, luminescence. inhibition, % at 10 µM. 330,000 tested, 1.2% active; in the data active = inhibition above about 50%
SENP8 block-2: blocks human SENP8 cleavage of Nedd8 substrate; Q96LD8; recombinant SENP8, Nedd8 substrate fluorescence; inhibition, % at 20 µM; 360,000 tested, 0.64% active; AID 602440; in the data active = inhibition mostly above about 40%, no sharp cut-off; inactive = mostly below about 27%
CendR NRP1 mod: modulators of CendR peptide binding to human neuropilin-1 | O14786 | FAM-RPARPAR peptide binding to NRP-1, fluorescence polarization | inhibition, % at 25 µM | 360,000 tested, 0.85% active | AID 602438;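 active = inhibition or corrected inhibition above about 18%, plus a signal ratio from 0.5 to 1.5, limit read from the data, passing the limit was not always enough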
SENP1 inh: inhibitors of human SENP1 SUMO protease catalytic domain; Q9P0U3; recombinant SENP1 catalytic domain, CyPet-SUMO1-YPet FRET cleavage; inhibition, % at 10 µM; 360,000 tested, 0.21% active;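 active = inhibition at least 30% at 10 µM, raw YFP signal under a set limit, fluorescence ratio 0.5 to 1.5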;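 note: 0% = enzyme with DMSO and 100% = no enzyme wells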
Target sequence (Q9P0U3 419-644 limits assumed): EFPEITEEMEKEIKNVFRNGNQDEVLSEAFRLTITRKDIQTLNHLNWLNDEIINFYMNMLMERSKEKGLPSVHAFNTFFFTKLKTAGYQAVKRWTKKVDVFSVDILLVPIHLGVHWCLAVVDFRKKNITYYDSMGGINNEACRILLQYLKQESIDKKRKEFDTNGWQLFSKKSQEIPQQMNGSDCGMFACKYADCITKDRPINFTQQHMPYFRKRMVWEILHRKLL
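Test system: hSENP1 catalytic domain, recombinant; Amount: 20 pM final SENP1 enzyme; Medium: Tris pH 8 buffer plus EDTA, NaCl, BME, BSA, NP40, catalase; Schedule: 50 min enzyme reaction, room temperature, light-protected; Technique: FRET fluorescence in CFP and YFP emission channels; Controls: no-enzyme wells low, DMSO-plus-enzyme wells high control.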
SENP7 inh: blocks the human protease SENP7. Q9BQF6. AID 434973. recombinant SENP7, Z-RLRGG-aminoluciferin luminescence, 40 min. 330,000 tested, 1.5% active. inhibition, % at 5 µM;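 active = inhibition above about 50% at the single test dose, limit read from the data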;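 note: plate controls were DMSO with enzyme for no effect and no enzyme buffer wells for full effect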
Target sequence (Q9BQF6 706-1050 limits assumed): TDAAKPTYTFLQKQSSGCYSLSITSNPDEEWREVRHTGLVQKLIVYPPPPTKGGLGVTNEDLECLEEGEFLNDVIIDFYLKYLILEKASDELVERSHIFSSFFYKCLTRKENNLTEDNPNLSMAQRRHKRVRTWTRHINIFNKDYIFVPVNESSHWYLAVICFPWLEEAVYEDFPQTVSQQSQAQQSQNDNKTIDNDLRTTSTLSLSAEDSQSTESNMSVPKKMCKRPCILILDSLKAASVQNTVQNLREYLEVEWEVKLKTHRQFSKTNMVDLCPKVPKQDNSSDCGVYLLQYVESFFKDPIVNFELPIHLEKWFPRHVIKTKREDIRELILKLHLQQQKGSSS
SENP8 confirm: confirmation of human SENP8 protease inhibitors; Recombinant SENP8, Z-RLRGG-aminoluciferin luminescence, 60 min; inhibition, % at 12.5 µM; shares compounds with SENP7 inh; AID 488912; 6,200 tested, 40% active;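 active = mean inhibition across replicates above about 50%, limit read from the data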
SENP6 confirm: human SENP6 inhibition, confirmed; shares compounds with SENP7 inh; recombinant SENP6, Z-RLRGG-aminoluciferin luminescence; inhibition, % at 12.5 µM; 6,200 tested, 58% active
SENP7 conf: human SENP7 inhibition, confirmed; shares compounds with SENP7 inh; recombinant SENP7, Z-RLRGG-aminoluciferin luminescence, 40 min; inhibition, % at 12.5 µM; 6,200 tested, 69% active
Casp3 select: inhibits human caspase-3 in SENP selectivity test; AID 488918; purified caspase-3, Z-DEVD-aminoluciferin luminescence, 60 min; 6,200 tested, 60% active; shares compounds with SENP7 inh; inhibition, % at 12.5 µM;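 active = mean inhibition above about 50%, limit read from the data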;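 note: plate controls were enzyme with DMSO for no effect and wells without caspase-3 for full effect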
Luc interf: interferes with luciferase luminescence in SENP counter-screen; shares compounds with SENP7 inh; Pre-incubated SENP8/Z-RLRGG-aminoluciferin, luciferase luminescence interference; inhibition, % at 12.5 µM; 6,200 tested, 39% active; AID 488919;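 active = mean inhibition above about 50% when retested at one dose, limit read from the data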;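 note: plate controls were DMSO wells with completed reaction for no effect and substrate without enzyme for full effect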
Active calls of the source: *; . = no result shown.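 Rule for the calls, unless noted: active = mean inhibition above about 50% in the one-dose retest (limit read from the data); inactive = the rest.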

SMILES	SENP6 block	SENP8 block-1	SENP8 block-2	CendR NRP1 mod	SENP1 inh	SENP7 inh	SENP8 confirm	SENP6 confirm	SENP7 conf	Casp3 select	Luc interf
Cc1sc2c(c1C)CN(C(C)(C)C)CN2C(=O)c1ccccc1	30.1	7.3	-31.3	-11.3	7.1	0.8	.	.	.	.	.
COc1ccc(/C=N/Nc2nc(C(=O)O)cs2)cc1	92.9*	95.7*	-119.7	-16.1	-7.0	96.5*	97.1*	97.6*	102.1*	63.2*	97.6*
COC/C=C/C1=CC2=CC(=O)C(C)(OC(=O)c3cnc4ccccc4n3)C(=O)C2=CN1c1ccc(OC)cc1 (configuration not stated)	7.0	-3.8	-9.2	21.2	-36.9	6.2	.	.	.	.	.
CCOC(=O)c1sc(NC(=S)NC(=O)c2ccc(OC)cc2)nc1C	-26.0	-2.1	0.1	2.8	0.3	-7.7	.	.	.	.	.
O=c1c2ccccc2ncn1Cc1cccc2ccccc12	-15.1	-11.6	1.5	-7.8	1.1	-7.1	.	.	.	.	.
Cc1cccc(/C=N/NC(=O)c2cc(-c3cccnc3)nc3c2c(C)nn3-c2ccccc2)c1	14.4	-8.5	-170.9	-4.6	-15.8	76.7*	4.2	-5.3	-5.4	-4.8	-3.1
Cn1cnnc1SCC(=O)c1cc2ccccc2oc1=O	-15.4	3.8	-31.4	-24.1	-28.8	66.7*	9.9	8.7	3.5	-2.4	-5.9
Cc1ccc(NC(=O)c2cnn(-c3ccccc3)c2C)cc1	66.3*	45.7	13.1	-5.3	0.4	67.1*	67.1*	63.7*	88.6*	70.0*	20.4
COc1ccc(N(C(=O)CNC(=O)c2ccco2)C(C(=O)NC2CCCCC2)c2ccco2)cc1 (configuration not stated)	60.3*	0.4	24.2	-3.8	1.0	-4.0	5.1	-1.8	-6.6	4.7	-3.1
Clc1ccccc1/C=C/c1ccnc2ccccc12	10.8	9.1	-297.4	0.4	1.0	4.2	.	.	.	.	.
O=C(/C=C/c1ccc([N+](=O)[O-])cc1)c1cccs1	-10.8	-6.6	20.5	3.6	2.6	-7.0	.	.	.	.	.
O=C(Nc1nnc(-c2ccc(Cl)cc2)o1)C1CCCCC1	3.2	6.5	-74.6	-7.0	-1.1	-6.2	.	.	.	.	.
O=C(Nc1ccc(OC(=O)c2ccco2)cc1)c1ccco1	82.8*	29.0	13.9	11.7	0.6	85.8*	66.9*	61.7*	90.3*	53.1*	79.5*
Cc1occc1C(=O)N/N=C/c1ccc(-c2ccccc2)cc1	99.0*	97.5*	17.6	3.0	1.6	100.2*	71.3*	99.8*	102.6*	98.5*	69.9*
O=C(NC(=O)c1ccccc1O)c1ccc(C(F)(F)F)cc1	76.3*	71.2*	29.9	3.8	1.1	77.6*	76.5*	74.9*	84.2*	84.3*	8.2
N#Cc1c(-c2ccc(Cl)cc2)n(O)c2ccccc12	.	.	-323.8	11.6	-3.2	.	.	.	.	.	.
Clc1ccc(-c2nnc(NC3=NCCCCC3)o2)cc1	72.9*	79.6*	29.0	0.8	1.7	88.0*	-24.0	10.9	57.3*	47.3	12.5
Cc1ccc(NC(=O)c2cc(S(=O)(=O)N3CCCC3)cn2C)cc1C	-15.9	-7.5	7.7	-7.1	2.6	0.0	.	.	.	.	.
c1ccc(-c2cc(-c3nc(-c4ccccn4)no3)c3ccccc3n2)cc1	-0.2	1.7	-290.1	9.6	-1.9	7.0	.	.	.	.	.
Cc1ccc(C(=O)COC(=O)c2cccs2)cc1	93.8*	86.5*	10.7	8.3	1.3	93.6*	92.9*	92.3*	99.1*	91.6*	88.5*
COc1ccc(-n2c(=O)[nH]cc(C(=O)Nc3ccc4c(c3)OCCO4)c2=O)cc1OC	0.7	5.3	-11.5	-3.5	-1.2	0.3	.	.	.	.	.
Cc1cc(N=Nc2ccccc2)cc(C)c1NC(=O)C(F)(F)F	.	.	23.9	4.0	0.7	.	.	.	.	.	.
Cc1csc(-c2nc3ccccc3n2C(C(=O)NC(C)(C)C)c2ccccc2)c1 (configuration not stated)	.	.	-401.4	-17.4	0.1	.	.	.	.	.	.
NCCNC(=O)c1c(NC(=O)c2ccccc2)sc2c1CCCC2	0.3	-4.1	-148.6	-3.9	-98.1	3.9	.	.	.	.	.
O=C(Nc1cc(C(F)(F)F)ccc1F)C1Cc2c(-c3ccccc3Oc3ccccc3)ccnc2O1 (configuration not stated)	.	.	16.2	-4.9	1.8	.	.	.	.	.	.
SMILES	SENP6 block	SENP8 block-1	SENP8 block-2	CendR NRP1 mod	SENP1 inh	SENP7 inh	SENP8 confirm	SENP6 confirm	SENP7 conf	Casp3 select	Luc interf
C(=N\NC1=Nc2cccc3cccc1c23)/c1ccccc1	61.8*	32.9	26.7	-9.7	-20.3	48.3	28.3	25.9	83.4*	35.0	13.2
CC1(C)CC(=O)c2sc(NC(=O)c3cccs3)nc2C1	80.1*	52.2*	-57.3	-3.7	0.5	66.4*	62.9*	63.6*	87.8*	86.6*	44.0
Cc1ccc(NC(=O)NC(=O)COC(=O)c2ccc(O)cc2O)c(C)c1	.	.	13.0	-2.6	0.0	.	.	.	.	.	.
O=C(Nc1ccc(Cl)cn1)c1ccc(Oc2ccccc2)cc1	91.1*	90.0*	2.9	-0.1	-0.2	91.0*	27.0	52.5*	57.8*	47.4	5.4
CN(Cc1ccc(Cl)c(Cl)c1)C(C(=O)NCc1ccccc1)c1ccc(C(F)(F)F)cc1 (configuration not stated)	.	.	-90.6	2.9	-33.8	.	.	.	.	.	.
COc1ccc(/C=C(\C#N)C(=O)OCC(=O)Nc2ccc(-c3nc4ccc(C)cc4s3)cc2)cc1	-1.4	16.1	-424.8	-21.7	-28.4	53.2*	23.6	20.0	44.7	25.8	54.2*
O=C1NC[C@H](CCCCN2CCN(CCC3CCCCC3)C(=O)C2=O)N(CCc2ccc(O)cc2)C1=O	.	.	7.6	-5.9	3.4	.	.	.	.	.	.
Cc1ccc(-c2nnc(SCC(=O)N/N=C/c3c(C)nn(-c4ccccc4)c3C)n2-c2ccccc2)cc1	3.3	1.0	13.2	1.7	1.7	6.0	.	.	.	.	.
COc1ccc(C(O)c2ncc(-c3ccccc3)[nH]2)cc1F (configuration not stated)	.	.	8.3	13.8	1.2	.	.	.	.	.	.
COc1ccc(N(CC(=O)NCc2ccncc2)S(=O)(=O)c2ccc(C)c([N+](=O)[O-])c2)cc1	85.5*	-0.1	21.6	-6.9	0.5	0.9	-1.8	-0.3	-2.2	-1.4	0.2
Cc1ccc2oc(-c3cccc(NC(=S)NC(=O)/C=C/c4ccco4)c3)nc2c1	56.7*	56.3*	-16.8	-44.0	1.7	18.2	-24.1	-7.6	4.2	16.0	10.6
N#C/C(=C(/O)c1ccc([N+](=O)[O-])o1)c1nc2ccccc2[nH]1	65.8*	39.3	33.2	-8.8	-35.7	42.5	-1.6	-1.0	-3.7	-1.6	-3.5
